For assay [1], the target named is T1, Tyrosine-protein phosphatase non-receptor type 1 (Homo sapiens) (UniProt P18031).
T1 sequence (whole entry): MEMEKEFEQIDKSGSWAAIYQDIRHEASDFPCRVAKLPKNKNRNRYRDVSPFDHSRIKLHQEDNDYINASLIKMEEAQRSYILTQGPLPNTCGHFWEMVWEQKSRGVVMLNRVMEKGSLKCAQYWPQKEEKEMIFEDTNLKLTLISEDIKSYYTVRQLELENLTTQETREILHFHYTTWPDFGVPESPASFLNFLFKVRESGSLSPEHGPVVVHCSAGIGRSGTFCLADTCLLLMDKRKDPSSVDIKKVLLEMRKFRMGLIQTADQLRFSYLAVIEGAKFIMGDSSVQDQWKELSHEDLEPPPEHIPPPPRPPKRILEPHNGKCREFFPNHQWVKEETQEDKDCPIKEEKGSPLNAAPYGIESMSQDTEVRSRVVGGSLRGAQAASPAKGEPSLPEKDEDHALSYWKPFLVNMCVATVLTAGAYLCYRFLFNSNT
As to the kind of experiment: Inhibition of PTP1B (unknown origin) using pNPP as substrate at 20 ug/ml by colorimetric assay.

Assay [2] deals with T2, Tyrosine-protein phosphatase non-receptor type 1 (Homo sapiens, UniProt P18031).
T2 sequence (P18031 whole entry): T1 sequence (whole entry)
Put plainly: Inhibition of PTP1B (unknown origin) using pNPP as substrate by colorimetric assay. In short, it runs like this: (§1)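 GST-PTP1B or GST-TCPTP at 30 nmol/L, 2 mmol/L pNPP, 50 mmol/L MOPS pH 6.5, 2% DMSO, compounds serially diluted from DMSO. Hydrolysis followed continuously at 405 nm for 3 min at 30 °C. IC50 from nonlinear fit of % inhibition vs concentration with Hill coefficient; means ± SD of three replications.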

Assay [3] deals with T3, Tyrosine-protein phosphatase non-receptor type 6 (Homo sapiens, UniProt P29350). Put plainly: Inhibition of SHP1 (unknown origin) using 3-o-methylfluorescein phosphatase substrate at 20 ug/ml by colorimetric assay.
T3 sequence (P29350 whole entry): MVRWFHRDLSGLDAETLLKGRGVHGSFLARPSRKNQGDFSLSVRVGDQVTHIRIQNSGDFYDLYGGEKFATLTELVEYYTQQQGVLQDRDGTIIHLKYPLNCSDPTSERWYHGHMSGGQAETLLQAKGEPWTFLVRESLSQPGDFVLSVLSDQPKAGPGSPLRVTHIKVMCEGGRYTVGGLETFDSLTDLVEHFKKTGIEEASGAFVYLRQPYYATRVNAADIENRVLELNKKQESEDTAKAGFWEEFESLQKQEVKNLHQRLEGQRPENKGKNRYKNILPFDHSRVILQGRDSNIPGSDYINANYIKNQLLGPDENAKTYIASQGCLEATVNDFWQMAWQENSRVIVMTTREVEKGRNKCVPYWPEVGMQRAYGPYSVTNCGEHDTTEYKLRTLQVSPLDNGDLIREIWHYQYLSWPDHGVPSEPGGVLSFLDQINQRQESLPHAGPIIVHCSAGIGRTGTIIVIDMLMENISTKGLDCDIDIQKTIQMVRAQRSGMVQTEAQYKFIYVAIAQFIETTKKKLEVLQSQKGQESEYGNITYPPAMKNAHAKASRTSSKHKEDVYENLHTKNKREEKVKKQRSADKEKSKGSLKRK
Assay [4] concerns the target T4, Tyrosine-protein phosphatase non-receptor type 2 (Homo sapiens, UniProt P17706).
T4 sequence (P17706 whole entry): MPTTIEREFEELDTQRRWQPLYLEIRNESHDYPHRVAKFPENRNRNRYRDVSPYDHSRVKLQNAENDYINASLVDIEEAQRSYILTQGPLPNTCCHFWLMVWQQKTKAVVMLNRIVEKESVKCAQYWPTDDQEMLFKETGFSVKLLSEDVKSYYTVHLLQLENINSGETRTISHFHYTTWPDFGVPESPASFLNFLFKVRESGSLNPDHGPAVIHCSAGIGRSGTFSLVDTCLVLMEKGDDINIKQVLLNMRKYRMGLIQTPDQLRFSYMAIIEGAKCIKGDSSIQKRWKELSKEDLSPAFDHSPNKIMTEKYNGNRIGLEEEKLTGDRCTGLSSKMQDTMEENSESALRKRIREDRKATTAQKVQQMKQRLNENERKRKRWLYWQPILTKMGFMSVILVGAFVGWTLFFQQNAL
Put plainly: Inhibition of TCPTP (unknown origin) using pNPP as substrate by colorimetric assay. The method, boiled down:
as §1

In assay [5] the target is T5, Tyrosine-protein phosphatase non-receptor type 11 (Homo sapiens) (UniProt Q06124).
T5 sequence (whole entry): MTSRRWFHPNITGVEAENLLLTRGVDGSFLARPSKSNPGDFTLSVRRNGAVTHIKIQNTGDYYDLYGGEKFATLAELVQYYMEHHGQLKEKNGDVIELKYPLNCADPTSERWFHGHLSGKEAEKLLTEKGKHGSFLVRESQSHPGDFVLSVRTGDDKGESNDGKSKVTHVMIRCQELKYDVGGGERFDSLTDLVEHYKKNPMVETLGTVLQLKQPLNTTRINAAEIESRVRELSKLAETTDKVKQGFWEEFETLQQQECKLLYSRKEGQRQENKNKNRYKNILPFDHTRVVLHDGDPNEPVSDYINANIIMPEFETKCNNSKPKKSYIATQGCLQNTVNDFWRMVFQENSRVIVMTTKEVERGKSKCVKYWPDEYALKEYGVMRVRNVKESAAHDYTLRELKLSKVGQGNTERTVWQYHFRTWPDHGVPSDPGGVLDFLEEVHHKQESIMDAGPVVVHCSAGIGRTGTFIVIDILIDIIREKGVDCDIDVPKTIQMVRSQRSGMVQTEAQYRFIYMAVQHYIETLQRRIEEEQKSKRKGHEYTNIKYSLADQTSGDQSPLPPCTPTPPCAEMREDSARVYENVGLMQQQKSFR
As to the kind of experiment: Inhibition of SHP2 (unknown origin) using 3-o-methylfluorescein phosphatase substrate at 20 ug/ml by colorimetric assay.

For assay [6], the target named is T6, Tyrosine-protein phosphatase non-receptor type 11 (Homo sapiens, UniProt Q06124).
T6 sequence (Q06124 whole entry): T5 sequence (whole entry)
As to the kind of experiment: Inhibition of SHP2 (unknown origin) using 3-o-methylfluorescein phosphatase substrate by colorimetric assay. In short, it runs like this:
(§2)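 SHP1, SHP2 or LAR recombinant enzyme at 20 nmol/L with 10 µmol/L OMFP in 50 mmol/L MOPS pH 6.5, 2 mmol/L DTT, 1 mmol/L EDTA, 2% DMSO, 30 °C. Fluorescent product read at ex 485/em 530 nm; initial rate from the early linear part of the kinetic curve.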

For assay [7], the target named is T7, Receptor-type tyrosine-protein phosphatase F (Homo sapiens, UniProt P10586). Put plainly: Inhibition of LAR (unknown origin) using 3-o-methylfluorescein phosphatase substrate at 20 ug/ml by colorimetric assay.
T7 sequence (P10586 whole entry): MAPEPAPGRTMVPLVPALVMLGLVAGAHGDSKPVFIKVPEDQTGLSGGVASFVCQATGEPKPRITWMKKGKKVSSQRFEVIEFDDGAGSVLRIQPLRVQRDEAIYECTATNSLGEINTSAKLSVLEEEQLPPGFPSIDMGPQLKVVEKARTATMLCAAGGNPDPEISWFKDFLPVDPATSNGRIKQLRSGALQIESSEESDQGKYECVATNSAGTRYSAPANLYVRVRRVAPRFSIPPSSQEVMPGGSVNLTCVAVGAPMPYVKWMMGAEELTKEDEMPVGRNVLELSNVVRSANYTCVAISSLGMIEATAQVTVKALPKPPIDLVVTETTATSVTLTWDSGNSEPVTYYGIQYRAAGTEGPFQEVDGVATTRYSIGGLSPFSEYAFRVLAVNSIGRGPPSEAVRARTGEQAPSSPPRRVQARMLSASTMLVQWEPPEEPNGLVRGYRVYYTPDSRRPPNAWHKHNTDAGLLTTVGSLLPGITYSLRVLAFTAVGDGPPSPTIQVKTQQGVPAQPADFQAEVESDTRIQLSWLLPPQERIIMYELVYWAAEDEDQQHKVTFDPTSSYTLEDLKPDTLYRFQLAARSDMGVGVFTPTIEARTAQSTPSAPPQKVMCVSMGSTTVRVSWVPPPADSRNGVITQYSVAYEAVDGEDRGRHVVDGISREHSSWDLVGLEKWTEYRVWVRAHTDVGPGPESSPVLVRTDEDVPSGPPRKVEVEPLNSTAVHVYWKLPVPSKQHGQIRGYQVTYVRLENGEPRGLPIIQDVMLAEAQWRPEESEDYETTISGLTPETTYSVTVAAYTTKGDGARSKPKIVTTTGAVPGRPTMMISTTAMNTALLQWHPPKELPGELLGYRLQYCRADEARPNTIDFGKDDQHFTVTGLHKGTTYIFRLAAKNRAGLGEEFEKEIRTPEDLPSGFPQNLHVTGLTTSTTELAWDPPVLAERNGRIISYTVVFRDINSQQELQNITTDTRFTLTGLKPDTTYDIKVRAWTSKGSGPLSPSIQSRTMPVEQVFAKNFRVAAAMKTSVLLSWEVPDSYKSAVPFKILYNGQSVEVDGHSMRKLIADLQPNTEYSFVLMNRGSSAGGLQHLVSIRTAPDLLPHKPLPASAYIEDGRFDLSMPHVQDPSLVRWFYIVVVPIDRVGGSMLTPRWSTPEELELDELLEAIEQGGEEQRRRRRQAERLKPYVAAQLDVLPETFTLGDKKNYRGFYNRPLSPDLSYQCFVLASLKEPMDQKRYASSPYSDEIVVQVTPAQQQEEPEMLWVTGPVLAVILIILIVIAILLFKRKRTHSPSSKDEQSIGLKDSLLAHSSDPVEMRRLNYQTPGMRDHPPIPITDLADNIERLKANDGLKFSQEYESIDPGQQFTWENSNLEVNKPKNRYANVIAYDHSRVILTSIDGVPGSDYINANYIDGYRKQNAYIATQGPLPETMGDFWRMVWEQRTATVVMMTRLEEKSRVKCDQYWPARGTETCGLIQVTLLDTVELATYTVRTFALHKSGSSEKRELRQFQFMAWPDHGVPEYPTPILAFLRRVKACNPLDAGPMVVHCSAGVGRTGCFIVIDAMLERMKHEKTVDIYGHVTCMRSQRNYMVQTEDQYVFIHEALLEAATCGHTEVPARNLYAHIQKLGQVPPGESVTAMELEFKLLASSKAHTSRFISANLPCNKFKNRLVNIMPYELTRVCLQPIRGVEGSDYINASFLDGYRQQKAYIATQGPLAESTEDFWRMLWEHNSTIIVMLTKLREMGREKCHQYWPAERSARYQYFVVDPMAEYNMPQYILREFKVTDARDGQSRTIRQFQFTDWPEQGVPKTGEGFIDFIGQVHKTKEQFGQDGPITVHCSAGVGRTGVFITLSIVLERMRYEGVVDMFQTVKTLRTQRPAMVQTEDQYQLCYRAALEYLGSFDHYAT
The target in assay [8] is T8, Tyrosine-protein phosphatase non-receptor type 2 (Homo sapiens) (UniProt P17706).
T8 sequence (whole entry): T4 sequence (P17706 whole entry)
As to the kind of experiment: Inhibition of TCPTP (unknown origin) using pNPP as substrate at 20 ug/ml by colorimetric assay.

The target in assay [9] is T3, Tyrosine-protein phosphatase non-receptor type 6. Put plainly: Inhibition of SHP1 (unknown origin) using 3-o-methylfluorescein phosphatase substrate by colorimetric assay. In short, it runs like this: as §2
The target of assay [10] is T7, Receptor-type tyrosine-protein phosphatase F. Put plainly: Inhibition of LAR (unknown origin) using 3-o-methylfluorescein phosphatase substrate by colorimetric assay. In short, it runs like this: as §2
The species entered for assay [11] is Homo sapiens. As to the kind of experiment: Selectivity ratio of IC50 for LAR (unknown origin) to IC50 for PTP1B (unknown origin).
The species named for assay [12] is Homo sapiens. Put plainly: Selectivity ratio of IC50 for SHP2 (unknown origin) to IC50 for PTP1B (unknown origin).
The species named for assay [13] is Homo sapiens. Put plainly: Selectivity ratio of IC50 for TCPTP (unknown origin) to IC50 for PTP1B (unknown origin).

By inhibition is commonly meant the change of the read-out against control, counted positive when it falls. In [1], `O=C(O)c1cn(Cc2ccccc2)c2ccc(I)cc2c1=O` had an inhibition of 3.1%.

Compound `O=C(NCc1ccccc1)c1cn(C2CC2)c2ccc(F)cc2c1=O` had an inhibition in assay [1] of 0.2%.

For the compound `O=C(NCc1ccc(F)cc1)c1cn(C2CC2)c2ccc(I)cc2c1=O`, in [1], the inhibition came to 3.3%.

`O=C(O)c1cn(C2CC2)c2ccc(F)cc2c1=O` had an inhibition in [1] of 0.8%.

As a reminder, the IC50 is the concentration that inhibits the measured activity by half. In assay [1], `O=C(OCc1ccccc1)c1cn(C2CC2)c2ccc(I)cc2c1=O` came in with an inhibition of 80.5%. Moreover, the IC50 in assay [2] was 25.6 µM.

For the compound `COC(=O)c1cc(Cn2cc(C(=O)NCc3ccccc3)c(=O)c3cc(I)ccc32)ccc1OC`, the IC50 in [2] was > 34.3 µM.

As to `O=C(NCc1ccccc1)c1cn(C2CC2)c2cc(F)ccc2c1=O`, the inhibition in assay [1] came out at 7.4%.

In [2], `COC(=O)c1c(O)cccc1OCCCNC(=O)c1cn(Cc2ccccc2)c2cc(F)ccc2c1=O` gave a half-inhibitory concentration (IC50) of 18.6 µM.

On to `COC(=O)c1c(O)cccc1OCCCNC(=O)c1cn(Cc2ccc(F)cc2)c2ccc([N+](=O)[O-])cc2c1=O`, for which the inhibition in assay [3], in assay [5], in assay [7] and in [8] was < 50% in each case. Besides, the half-inhibitory concentration (IC50) in assay [2] is 11.8 µM; in assay [4] it was “Not Active”; in [6] it was “Not Active”; in assay [9], “Not Active”; in [10], “Not Active”.

As for `O=C(O)c1cn(C2CC2)c2ccc(Cc3ccccc3)cc2c1=O`, the inhibition in [3] is < 50%; in [1], 87.5%; in [5], < 50%; in assay [7] it was < 50%; in [8] it was < 50%. Besides, the IC50 was 23.5 µM in assay [2]; “Not Active” in [4]; “Not Active” in assay [6]; “Not Active” in assay [9]; “Not Active” in [10].

As for `O=C(OCc1ccc(F)cc1)c1cn(C2CC2)c2ccc(Cc3ccc(F)cc3)cc2c1=O`, the inhibition in [1] is 73%. In [2], it took 31.4 µM to reach half-maximal inhibition (IC50).

On to `O=C(O)c1cn(C2CC2)c2ccc(I)cc2c1=O`, for which the inhibition in [1] was determined as 3.5%.

For `O=C(NCc1ccccc1)c1cn(Cc2ccccc2)c2ccc(F)cc2c1=O`, the inhibition in assay [1] was determined as 41.4%.

Regarding `O=C(NCc1ccccc1)c1cn(C2CC2)c2ccc(I)cc2c1=O`, in assay [1], the inhibition was determined as 6.1%.

`Nc1ccc2c(c1)c(=O)c(C(=O)O)cn2Cc1ccc(F)cc1` displayed an inhibition in assay [1] of 12.4%.

Take `O=C(O)c1cn(Cc2ccc(F)cc2)c2ccc([N+](=O)[O-])cc2c1=O`: the inhibition in assay [1] is 36.2%.

In turn, `COC(=O)c1c(OCCCN2CCN(c3ccc4c(c3)c(=O)c(C(=O)O)cn4C3CC3)CC2)cccc1OCc1ccccc1` gave a half-inhibitory concentration (IC50) in assay [2] of 73.9 µM.

Consider `O=C(O)c1cn(Cc2ccccc2)c2ccc(F)cc2c1=O`, for which the inhibition in [1] worked out at 15.1%.

`COC(=O)c1cc(Cn2cc(C(=O)O)c(=O)c3cc(I)ccc32)ccc1OC`: the IC50 in [2] is > 40.5 µM.

In the case of `O=C(O)c1cn(Cc2ccccc2)c2cc(F)ccc2c1=O`, the inhibition in assay [1] turned out to be 0.7%.

Turning to `O=C(OCc1ccccc1)c1cn(Cc2ccccc2)c2ccc(Cc3ccccc3)cc2c1=O`, the inhibition in assay [1] came to 0.1%.

Take `O=C(O)c1cn(C2CC2)c2ccc(N3CCN(Cc4ccccc4)CC3)cc2c1=O`: the inhibition in [1] amounted to 62.3%. In [2], this compound had a concentration for half-maximal inhibition (IC50) of 22.8 µM.

`O=C(O)c1cn(Cc2ccccc2)c2ccc(Cc3ccccc3)cc2c1=O`: in assay [1], the inhibition was 15.1%.

With `COC(=O)c1cc(Cn2cc(C(=O)O)c(=O)c3cc(I)ccc32)ccc1O`, the inhibition in assay [3], in assay [5], in assay [7] and in assay [8] was < 50% in each case. For the same compound, the IC50 was 16.9 µM in [2]; “Not Active” in [4]; “Not Active” in assay [6]; “Not Active” in [9]; “Not Active” in [10].

On to `O=C(O)c1cn(C2CC2)c2ccc(Cc3ccc(F)cc3)cc2c1=O`, for which the inhibition is < 50% in assay [3]; 71.1% in assay [1]; < 50% in assay [5]; < 50% in assay [7]; < 50% in assay [8]. In addition, the IC50 is 36.5 µM in assay [2]; “Not Active” in assay [4]; “Not Active” in [6]; “Not Active” in [9]; “Not Active” in assay [10].

Consider `O=C(NCc1ccccc1)c1cn(Cc2ccccc2)c2ccc(I)cc2c1=O`, for which the inhibition in assay [3] is < 50%; in [1], 61.8%; in assay [5], < 50%; in assay [7], < 50%; in [8] it was < 50%. For the same compound, the concentration for half-maximal inhibition (IC50) in assay [2] is 28.1 µM; in assay [4], “Not Active”; in assay [6], “Not Active”; in assay [9], “Not Active”; in [10] it was “Not Active”.

`O=C(/C=C(\O)C(=O)N1CCN(C(=O)/C(O)=C\C(=O)c2cccc(N(Cc3ccccc3)Cc3ccccc3)c2)CC1)c1cccc(N(Cc2ccccc2)Cc2ccccc2)c1` displayed an IC50 in [2] of 2.8 µM.

Regarding `O=C(O)/C(O)=C/C(=O)c1cccc(Cn2cc(C(=O)O)c(=O)c3cc(I)ccc32)c1`, the half-maximal inhibitory concentration (IC50) was 4.62 µM in [2]; 9.44 µM in assay [4] (read-out: IC50 (converted)); “Not Active” in assay [6]; 9.82 µM in [9] (read-out: IC50 (converted)); “Not Active” in assay [10]. The Ratio IC50 was > 10 in the assay listed under Homo sapiens [11], > 10 in the assay listed under Homo sapiens [12] and 2 in the assay listed under Homo sapiens [13]. The inhibition in [5] and in assay [7] was < 50% throughout.

The values are drawn from ChEMBL document CHEMBL3352526, “4-Quinolone-3-carboxylic acids as cell-permeable inhibitors of protein tyrosine phosphatase 1B” (Bioorg Med Chem, 2014).
